Measurements as given in ChEMBL document CHEMBL4390662, “Design, synthesis and biological evaluation of novel α-acyloxy carboxamides via Passerini reaction as caspase 3/7 activators” (Eur J Med Chem, 2019).
Values after ≈ are worked out from the molar mass of the structure shown. Active and inactive are the calls of the source. The calls are words filed in the database; no cut-off is given here.

Assays:
[1] = tested on: MCF7; experiment: Cytotoxicity against human MCF7 cells assessed as cell growth inhibition incubated for 72 hrs by MTT assay; type: functional, cell-based; details: MCF7, 72 h
Method in brief: (§1)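 Cells grown in RPMI-1640 with 10% FBS and seeded at 5×10^3 per well. After 24 h, serial concentrations given for 72 h at 37°C, 5% CO2. Then 5 mg/mL MTT stock added for 3 h, formazan dissolved in DMSO, A570 read. IC50 calculated from the curves.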

[2] = tested on: HepG2; experiment: Cytotoxicity against human HepG2 cells assessed as cell growth inhibition incubated for 72 hrs by MTT assay; type: functional, cell-based; details: HepG2, 72 h; method in brief: as §1
[3] = Selectivity index, ratio of IC50 for human WI38 cells to IC50 for human HepG2 cells; type: toxicity; details: WI38 cells versus HepG2 cells, read-out: Ratio IC50
Method in brief: (§2)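 SI calculated as IC50 on normal Wi-38 fibroblasts divided by IC50 on the cancer cell line. Both came from 72 h MTT assays.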

[4] = tested on: NFS-60; experiment: Cytotoxicity against mouse NFS60 cells assessed as cell growth inhibition incubated for 72 hrs by MTT assay; type: functional, cell-based; details: NFS-60, 72 h; method in brief: as §1
[5] = tested on: Escherichia coli; experiment: Antimicrobial activity against Escherichia coli ATCC 25922 incubated for 24 hrs by agar well diffusion assay; type: functional
Method in brief: (§3)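 Nutrient agar spread with 100 µL inoculum: bacteria at 1×10^8 CFU/mL, fungi at 1×10^6 CFU/mL. 10 mm wells loaded with 100 µL of compound in DMSO (final 1 mg/mL). Bacteria incubated 24 h at 37 °C, fungi 48 h at 28 °C. Inhibition zones measured in mm. Ciprofloxacin and fluconazole standards at 1 mg/mL, DMSO negative control.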

[6] = Selectivity index, ratio of IC50 for human WI38 cells to IC50 for mouse NFS60 cells; method in brief: as §2
[7] = tested on: Enterococcus faecalis; experiment: Antimicrobial activity against Enterococcus faecalis ATCC 29212 incubated for 24 hrs by agar well diffusion assay; type: functional; method in brief: as §3
[8] = tested on: WI-38; experiment: Cytotoxicity against human WI38 cells assessed as cell growth inhibition incubated for 72 hrs by MTT assay; type: cell-based; details: for IC50: Homo sapiens, WI-38, 72 h; for EC100: human, wi-38, 72 h
Method in brief: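 Wi-38 fibroblasts grown in DMEM with 10% FBS and seeded at 5×10^3 per well. Attachment 24 h, then serial concentrations for 72 h at 37°C, 5% CO2. MTT stock (5 mg/mL) added for 3 h at 37°C, DMSO solubilization, absorbance at 570 nm. IC50 estimated.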

[9] = Selectivity index, ratio of IC50 for human WI38 cells to IC50 for human MCF7 cells; type: toxicity; details: WI38 cells versus MCF7 cells, read-out: Ratio IC50; method in brief: as §2
[10] = tested on: Candida albicans; experiment: Antimicrobial activity against Candida albicans ATCC 90028 incubated for 48 hrs by agar well diffusion assay; type: functional; method in brief: as §3
[11] = tested on: Pseudomonas aeruginosa; experiment: Antimicrobial activity against Pseudomonas aeruginosa ATCC 27853 incubated for 24 hrs by agar well diffusion assay; type: functional; method in brief: as §3
[12] = tested on: Staphylococcus aureus; experiment: Antimicrobial activity against Staphylococcus aureus ATCC 25923 incubated for 24 hrs by agar well diffusion assay; type: functional; method in brief: as §3
[13] = tested on: Staphylococcus aureus; experiment: Antimicrobial activity against Staphylococcus aureus ATCC 25923 incubated for 24 hrs by microdilution assay; type: functional
Method in brief: (§4)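 Two-fold serial dilutions of test solutions made in Mueller Hinton broth and inoculated. Incubated at 37°C for 24 h. MIC taken as the lowest concentration with no growth. Ciprofloxacin is the antibacterial reference, fluconazole the antifungal one, and DMSO the blank.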

[14] = tested on: Escherichia coli; experiment: Antimicrobial activity against Escherichia coli ATCC 25922 incubated for 24 hrs by microdilution assay; type: functional; method in brief: as §4
[15] = tested on: Candida albicans; experiment: Antimicrobial activity against Candida albicans ATCC 90028 incubated for 24 hrs by microdilution assay; type: functional; method in brief: as §4

| SMILES | IC50 [1] [nM] | IC50 [2] [nM] | selectivity ratio [3] | IC50 [4] [nM] | diameter of the inhibition zone (DIZ) [5] | Ratio IC50 [6] | diameter of the inhibition zone (DIZ) [7] | IC50 [8] [nM] | EC100 [8] [µM] | selectivity ratio [9] | diameter of the inhibition zone (DIZ) [10] | diameter of the inhibition zone (DIZ) [11] | diameter of the inhibition zone (DIZ) [12] | MIC [13] | MIC ([14]; ATCC 25922, 24 h) [µM] | MIC [15] | MIC ([13]; ATCC 25923, 24 h) [µM] | MIC [14] | MIC ([15]; ATCC 90028, 24 h) [µM] |
| --- | --- | --- | --- | --- | --- | --- | --- | --- | --- | --- | --- | --- | --- | --- | --- | --- | --- | --- | --- |
| O=C(/C=C/c1ccccc1)OC1(C(=O)Nc2ccc([N+](=O)[O-])cc2)CCCCC1 | 57.6 | 52.9 | 0.774 | 50.5 | inactive | 0.811 | inactive | 41 | 0.0197 | 0.711 | inactive | inactive | inactive |  |  |  |  |  |  |
| COc1ccc(C(=O)OC2(C(=O)Nc3ccc([N+](=O)[O-])cc3)CCCCC2)cc1 | 41.2 | 57.1 | 0.7 | 38.8 | 12 mm | 1.031 | inactive | 40 | 0.0178 | 0.97 | inactive | 12 mm | inactive | inactive | 2570 (≈ 1020 µg/mL) | inactive |  |  |  |
| O=C(O)c1cn(C2CC2)c2cc(N3CCNCC3)c(F)cc2c1=O [CIPROFLOXACIN] |  |  |  |  | 43 mm |  | 24 mm |  |  |  |  | 40 mm | 26 mm |  | 3 (≈ 0.994 µg/mL) |  | 6 (≈ 1.99 µg/mL) |  |  |
| CC(=O)Oc1ccccc1C(=O)OC1(C(=O)Nc2ccc([N+](=O)[O-])cc2)CCCCC1 | 16.9 | 17.7 | 2.73 | 11.3 | 16 mm | 4.283 | inactive | 48.4 | 0.0355 | 2.86 | inactive | 16 mm | inactive | inactive | 2400 (≈ 1020 µg/mL) | inactive |  |  |  |
| O=C(OC1(C(=O)Nc2ccc([N+](=O)[O-])cc2)CCCCC1)c1ccc(Cl)cc1 | 15 | 21.8 | 16.3 | 10.3 | 14 mm | 34.466 | 13 mm | 355 | 0.1128 | 23.7 | inactive | 16 mm | inactive | inactive | 1270 (≈ 512 µg/mL) | inactive |  |  |  |
| CCOC1(Nc2ccc([N+](=O)[O-])cc2)C(=O)c2ccccc2C1=O | 34.9 | 38.9 | 1.21 | 27.8 | inactive | 1.69 | 13 mm | 47 | 0.0285 | 1.35 | inactive | 16 mm | 12 mm |  |  | inactive | 1570 (≈ 512 µg/mL) | inactive |  |
| O=COC1(C(=O)Nc2ccc([N+](=O)[O-])cc2)CCCCC1 | 35.4 | 34.1 | 1.36 | 33.8 | 15 mm | 1.369 | 12 mm | 46.3 | 0.0271 | 1.31 | inactive | 18 mm | inactive | inactive | 3500 (≈ 1020 µg/mL) | inactive |  |  |  |
| O=C(Nc1ccc([N+](=O)[O-])cc1)C1(O)CCCCC1 | 664 | 648 | 1.88 | 716 | 12 mm | 1.705 | inactive | 1220 | 0.53 | 1.84 | 15 mm | inactive | inactive | inactive |  |  |  | inactive | 1040 (≈ 275 µg/mL) |
| O=C(OC1(C(=O)Nc2ccc([N+](=O)[O-])cc2)CCCCC1)c1ccc(C(F)(F)F)cc1 | 27.1 | 29.1 | 6.36 | 26 | inactive | 7.115 | inactive | 185 | 0.0398 | 6.83 | inactive | inactive | inactive |  |  |  |  |  |  |
| OC(Cn1cncn1)(Cn1cncn1)c1ccc(F)cc1F [FLUCONAZOLE] |  |  |  |  |  |  |  |  |  |  | 29 mm |  |  |  |  |  |  |  | 1 (≈ 0.306 µg/mL) |
| CCC(=O)OC1(C(=O)Nc2ccc([N+](=O)[O-])cc2)CCCCC1 | 14.1 | 21.5 | 2.07 | 6.4 | inactive | 6.968 | inactive | 44.6 | 0.0169 | 3.16 | inactive | 12 mm | inactive |  |  |  |  |  |  |
